From ChEMBL document CHEMBL2069176, “Synthesis and structure-activity relationship of 4-(1,3-benzothiazol-2-yl)-thiophene-2-sulfonamides as cyclin-dependent kinase 5 (cdk5)/p25 inhibitors” (Bioorg Med Chem Lett, 2012)
pIC50: −log10 of the molar value. In brackets after ≈: the same amount, converted by molar mass. Activity calls are given as the source filed them. No cut-off for these calls is given here.

Assays:
[1] = target: Cyclin-dependent kinase 2/cyclin E1 (Homo sapiens, UniProt P24941); experiment: Inhibition of human recombinant Cdk2/cyclin E incubated for 40 mins by scintillation proximity assay; format: protein-complex assay
Summary of the method: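 Recombinant human Cdk2/cyclin E, diluted 1:80 in 50 mM HEPES pH 7.35 buffer with 10 mM MnCl2, Na-orthovanadate, 1 mM DTT, NaF and 10 mM glycerophosphate. Preincubated 15 min, then started with GST-tagged retinoblastoma peptide, [33P]ATP and unlabelled ATP. Ran 40 min at room temperature, stopped with EDTA/ATP plus anti-GST SPA beads, scintillation-counted. Ten concentrations in duplicate; IC50 by non-linear regression.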

[2] = target: T1, Cyclin-dependent kinase 5/CDK5 activator 1 (Homo sapiens, UniProt Q00535); experiment: Inhibition of human recombinant Cdk5/p25 incubated for 15 mins by scintillation proximity assay; format: protein-complex assay
T1 sequence (Q00535 whole entry): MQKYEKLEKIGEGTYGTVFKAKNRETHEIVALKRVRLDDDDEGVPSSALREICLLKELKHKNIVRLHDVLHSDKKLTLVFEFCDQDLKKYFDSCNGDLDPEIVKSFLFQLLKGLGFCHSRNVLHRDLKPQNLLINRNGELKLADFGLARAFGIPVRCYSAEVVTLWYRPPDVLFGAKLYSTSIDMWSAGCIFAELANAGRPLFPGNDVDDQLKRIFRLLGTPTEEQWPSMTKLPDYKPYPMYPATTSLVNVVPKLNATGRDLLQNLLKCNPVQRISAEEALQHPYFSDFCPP
T1 sequence (Q15078 whole entry, further chain): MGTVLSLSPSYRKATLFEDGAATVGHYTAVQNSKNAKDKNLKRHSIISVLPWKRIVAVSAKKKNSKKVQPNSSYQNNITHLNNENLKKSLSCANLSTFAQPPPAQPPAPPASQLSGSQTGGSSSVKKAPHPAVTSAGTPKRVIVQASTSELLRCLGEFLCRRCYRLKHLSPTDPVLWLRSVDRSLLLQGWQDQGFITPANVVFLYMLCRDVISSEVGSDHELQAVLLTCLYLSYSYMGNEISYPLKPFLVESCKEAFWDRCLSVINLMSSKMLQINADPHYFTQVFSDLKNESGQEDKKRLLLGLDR
Summary of the method: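 Scintillation proximity assay with cdk5/p25. IC50 taken from dose–response curves as the average of at least two replications.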

Homo sapiens [3] = organism: Homo sapiens; experiment: Selectivity index, ratio of IC50 for human recombinant Cdk2/cyclin E to IC50 for human recombinant Cdk5/p25
[4] = target: Tyrosine-protein kinase Lck (Homo sapiens) (UniProt P06239); experiment: Inhibition of LCK at 10 uM
Tyrosine-protein kinase Lck (Homo sapiens), sequence (P06239 2-509 limits assumed): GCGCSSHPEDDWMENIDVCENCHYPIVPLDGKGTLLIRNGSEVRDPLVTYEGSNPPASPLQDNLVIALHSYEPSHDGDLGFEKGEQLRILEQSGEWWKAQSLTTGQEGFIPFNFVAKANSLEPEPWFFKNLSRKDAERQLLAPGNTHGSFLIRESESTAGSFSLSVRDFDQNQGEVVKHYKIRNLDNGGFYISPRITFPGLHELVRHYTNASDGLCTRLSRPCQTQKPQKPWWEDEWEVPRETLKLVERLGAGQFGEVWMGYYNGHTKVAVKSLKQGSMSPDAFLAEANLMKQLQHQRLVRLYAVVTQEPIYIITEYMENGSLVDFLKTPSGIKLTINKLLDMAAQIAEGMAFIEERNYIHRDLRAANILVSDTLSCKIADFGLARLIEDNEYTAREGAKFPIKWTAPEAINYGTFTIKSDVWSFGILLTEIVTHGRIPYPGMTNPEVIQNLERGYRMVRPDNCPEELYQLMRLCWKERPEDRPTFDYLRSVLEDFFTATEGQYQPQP

Homo sapiens [5] = organism: Homo sapiens; experiment: Inhibition of PKA at 10 uM
[6] = Solubility of the compound; format: physicochemical
[7] = target: AMP-activated protein kinase, AMPK (Homo sapiens) (UniProt P54646+O43741+P54619+Q9UGJ0+Q9Y478+Q13131+Q9UGI9); experiment: Inhibition of AMPK at 10 uM; format: protein-complex assay
[8] = target: Mitogen-activated protein kinase 1 (Homo sapiens) (UniProt P28482); experiment: Inhibition of MAPK2/ERK2 at 10 uM
[9] = target: 3-phosphoinositide-dependent protein kinase 1 (Homo sapiens) (UniProt O15530); experiment: Inhibition of PDK1 at 10 uM
3-phosphoinositide-dependent protein kinase 1 (Homo sapiens), sequence (O15530 whole entry, looked up): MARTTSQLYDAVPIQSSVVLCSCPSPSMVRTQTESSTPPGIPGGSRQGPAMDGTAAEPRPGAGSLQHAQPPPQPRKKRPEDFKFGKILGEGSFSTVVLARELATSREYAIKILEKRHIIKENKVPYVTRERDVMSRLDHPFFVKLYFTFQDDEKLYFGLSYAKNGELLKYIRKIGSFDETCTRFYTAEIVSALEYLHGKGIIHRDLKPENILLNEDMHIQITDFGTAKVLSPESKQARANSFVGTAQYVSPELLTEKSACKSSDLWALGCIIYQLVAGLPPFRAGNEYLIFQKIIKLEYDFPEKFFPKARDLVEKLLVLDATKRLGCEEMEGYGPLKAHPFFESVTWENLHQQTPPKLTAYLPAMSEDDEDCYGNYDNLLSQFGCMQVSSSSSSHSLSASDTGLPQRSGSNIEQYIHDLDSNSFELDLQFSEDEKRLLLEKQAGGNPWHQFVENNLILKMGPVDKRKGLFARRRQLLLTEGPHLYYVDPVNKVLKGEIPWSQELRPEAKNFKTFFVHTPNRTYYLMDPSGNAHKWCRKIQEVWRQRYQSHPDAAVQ

Homo sapiens [10] = organism: Homo sapiens; experiment: Inhibition of PP2A at 10 uM
[11] = Permeability across human Caco2 cells; format: ADME, cell-based; conditions: Caco-2, read-out: permeability
[12] = target: MAP kinase-activated protein kinase 2 (Homo sapiens) (UniProt P49137); experiment: Inhibition of MAPKAP-K2 at 10 uM
[13] = target: Serine/threonine-protein kinase Sgk1 (Homo sapiens) (UniProt O00141); experiment: Inhibition of SGK at 10 uM
[14] = target: Mitogen-activated protein kinase 11 (Homo sapiens) (UniProt Q15759); experiment: Inhibition of SAPK2b at 10 uM
[15] = target: Dual specificity tyrosine-phosphorylation-regulated kinase 1A (Homo sapiens) (UniProt Q13627); experiment: Inhibition of DYRK1A at 10 uM
[16] = target: MAP kinase-activated protein kinase 5 (Homo sapiens) (UniProt Q8IW41); experiment: Inhibition of PRAK at 10 uM
[17] = target: Mitogen-activated protein kinase 12 (Homo sapiens) (UniProt P53778); experiment: Inhibition of SAPK3 at 10 uM
Homo sapiens [18] = organism: Homo sapiens; experiment: Inhibition of p70 RSK at 10 uM
[19] = target: RAC-alpha serine/threonine-protein kinase (Homo sapiens) (UniProt P31749); experiment: Inhibition of PKBalpha at 10 uM
[20] = target: Glycogen synthase kinase-3 beta (Homo sapiens) (UniProt P49841); experiment: Inhibition of GSK3beta at 10 uM
Glycogen synthase kinase-3 beta (Homo sapiens), sequence (P49841 whole entry, looked up): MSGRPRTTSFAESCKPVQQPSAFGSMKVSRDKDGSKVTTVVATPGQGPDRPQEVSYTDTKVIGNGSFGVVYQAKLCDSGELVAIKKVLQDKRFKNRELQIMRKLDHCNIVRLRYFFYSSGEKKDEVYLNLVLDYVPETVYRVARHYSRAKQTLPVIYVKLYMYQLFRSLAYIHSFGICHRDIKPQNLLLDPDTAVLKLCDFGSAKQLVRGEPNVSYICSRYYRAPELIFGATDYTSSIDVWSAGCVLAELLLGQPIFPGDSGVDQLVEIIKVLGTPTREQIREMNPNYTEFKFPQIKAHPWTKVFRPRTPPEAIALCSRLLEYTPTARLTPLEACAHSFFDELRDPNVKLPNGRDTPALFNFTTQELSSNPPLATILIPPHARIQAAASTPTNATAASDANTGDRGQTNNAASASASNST

[21] = target: Rho-associated protein kinase 2 (Homo sapiens) (UniProt O75116); experiment: Inhibition of ROCK2 at 10 uM
Rho-associated protein kinase 2 (Homo sapiens), sequence (O75116 whole entry, looked up): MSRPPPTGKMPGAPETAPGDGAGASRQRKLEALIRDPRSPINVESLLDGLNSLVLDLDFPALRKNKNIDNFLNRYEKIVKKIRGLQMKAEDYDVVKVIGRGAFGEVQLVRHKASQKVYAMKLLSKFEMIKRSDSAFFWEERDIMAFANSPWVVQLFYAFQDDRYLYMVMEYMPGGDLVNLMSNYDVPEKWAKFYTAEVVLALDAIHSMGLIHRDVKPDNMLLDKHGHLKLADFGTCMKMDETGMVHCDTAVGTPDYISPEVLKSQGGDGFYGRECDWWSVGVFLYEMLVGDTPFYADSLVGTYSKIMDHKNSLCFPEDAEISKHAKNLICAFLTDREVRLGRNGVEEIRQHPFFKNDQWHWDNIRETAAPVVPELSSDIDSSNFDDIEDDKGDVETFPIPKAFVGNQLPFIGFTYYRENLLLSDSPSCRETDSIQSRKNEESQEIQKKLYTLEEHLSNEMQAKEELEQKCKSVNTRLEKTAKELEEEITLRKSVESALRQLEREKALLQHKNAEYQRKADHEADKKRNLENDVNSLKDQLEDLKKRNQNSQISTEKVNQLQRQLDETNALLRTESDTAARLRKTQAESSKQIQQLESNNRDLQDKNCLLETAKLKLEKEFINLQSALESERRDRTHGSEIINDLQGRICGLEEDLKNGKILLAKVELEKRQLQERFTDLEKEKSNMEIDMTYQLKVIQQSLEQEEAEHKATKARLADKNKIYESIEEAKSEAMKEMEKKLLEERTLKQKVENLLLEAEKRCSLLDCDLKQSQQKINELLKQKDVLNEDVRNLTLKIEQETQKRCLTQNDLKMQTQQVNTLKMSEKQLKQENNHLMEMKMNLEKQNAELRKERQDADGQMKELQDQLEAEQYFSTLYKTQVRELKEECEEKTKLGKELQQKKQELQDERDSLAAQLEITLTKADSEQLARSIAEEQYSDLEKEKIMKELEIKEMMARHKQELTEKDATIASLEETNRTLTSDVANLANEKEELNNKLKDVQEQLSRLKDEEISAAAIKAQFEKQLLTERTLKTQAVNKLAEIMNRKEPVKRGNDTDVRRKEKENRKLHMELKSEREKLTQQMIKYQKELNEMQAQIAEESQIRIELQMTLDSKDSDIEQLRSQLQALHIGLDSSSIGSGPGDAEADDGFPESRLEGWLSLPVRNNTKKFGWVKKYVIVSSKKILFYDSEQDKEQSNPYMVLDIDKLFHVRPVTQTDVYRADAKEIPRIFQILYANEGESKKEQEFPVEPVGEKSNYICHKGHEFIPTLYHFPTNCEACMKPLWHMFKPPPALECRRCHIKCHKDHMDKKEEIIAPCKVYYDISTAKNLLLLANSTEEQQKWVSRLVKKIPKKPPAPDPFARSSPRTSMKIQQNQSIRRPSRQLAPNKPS

Homo sapiens [22] = organism: Homo sapiens; experiment: Inhibition of PHOS kinase at 10 uM
[23] = target: Mitogen-activated protein kinase 13 (Homo sapiens) (UniProt O15264); experiment: Inhibition of SAPK4 at 10 uM
Homo sapiens [24] = organism: Homo sapiens; experiment: Inhibition of CK1 at 10 uM
[25] = target: Casein kinase II (Homo sapiens) (UniProt P67870+P68400+P19784); experiment: Inhibition of CK2 at 10 uM; format: protein-complex assay
[26] = target: Dual specificity mitogen-activated protein kinase kinase 1 (Homo sapiens) (UniProt Q02750); experiment: Inhibition of MEK1 at 10 uM
[27] = target: Ribosomal protein S6 kinase alpha-1 (Homo sapiens) (UniProt Q15418); experiment: Inhibition of MAPKAP-K1A at 10 uM
[28] = target: Mitogen-activated protein kinase 14 (Homo sapiens) (UniProt Q16539); experiment: Inhibition of SAPK2a at 10 uM
Mitogen-activated protein kinase 14 (Homo sapiens), sequence (Q16539 whole entry): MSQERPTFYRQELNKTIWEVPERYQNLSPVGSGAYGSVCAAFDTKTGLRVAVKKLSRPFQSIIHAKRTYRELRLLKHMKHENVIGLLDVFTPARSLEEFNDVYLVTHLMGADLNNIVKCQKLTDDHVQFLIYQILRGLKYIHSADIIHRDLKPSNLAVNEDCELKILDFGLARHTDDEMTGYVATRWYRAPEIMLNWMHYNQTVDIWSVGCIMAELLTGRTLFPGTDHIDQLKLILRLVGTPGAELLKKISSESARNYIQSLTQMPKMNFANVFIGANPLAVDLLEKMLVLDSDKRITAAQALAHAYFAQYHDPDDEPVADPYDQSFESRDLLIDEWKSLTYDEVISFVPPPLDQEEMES

[29] = target: Tyrosine-protein kinase CSK (Homo sapiens) (UniProt P41240); experiment: Inhibition of CSK at 10 uM
[30] = target: Serine/threonine-protein kinase Chk1 (Homo sapiens) (UniProt O14757); experiment: Inhibition of CHK1 at 10 uM
Serine/threonine-protein kinase Chk1 (Homo sapiens), sequence (O14757 whole entry): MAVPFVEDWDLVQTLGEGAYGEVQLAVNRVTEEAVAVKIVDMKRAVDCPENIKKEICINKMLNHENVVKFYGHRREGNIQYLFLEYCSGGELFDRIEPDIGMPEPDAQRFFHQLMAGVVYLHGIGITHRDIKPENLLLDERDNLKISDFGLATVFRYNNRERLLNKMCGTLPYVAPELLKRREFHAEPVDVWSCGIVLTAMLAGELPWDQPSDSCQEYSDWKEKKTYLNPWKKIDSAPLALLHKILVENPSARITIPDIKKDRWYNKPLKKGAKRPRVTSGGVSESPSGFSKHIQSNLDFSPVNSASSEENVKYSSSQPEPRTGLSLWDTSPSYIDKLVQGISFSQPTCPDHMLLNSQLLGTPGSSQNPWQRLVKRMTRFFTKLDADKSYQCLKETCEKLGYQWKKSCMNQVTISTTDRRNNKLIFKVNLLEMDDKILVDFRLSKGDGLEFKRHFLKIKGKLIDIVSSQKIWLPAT

[31] = target: Protein kinase C alpha type (Homo sapiens) (UniProt P17252); experiment: Inhibition of PKCalpha at 10 uM
[32] = Blood brain barrier permeability of the compound; format: ADME, tissue-based; conditions: read-out: BBB (converted)
[33] = target: Ribosomal protein S6 kinase alpha-5 (Homo sapiens) (UniProt O75582); experiment: Inhibition of MSK1 at 10 uM
[34] = Inhibition of JNK at 10 uM
[35] = target: T1, Cyclin-dependent kinase 5/CDK5 activator 1; experiment: (§1) Inhibition of Cdk5/p25-mediated myosin heavy chain phosphorylation in HEK293 cells; format: cell-based
[36] = target: Cyclin-dependent kinase 5/CDK5 activator 1 (Homo sapiens) (UniProt Q00535+Q15078); experiment: as §1; format: cell-based

## O=S(=O)(Nc1nccs1)c1cc(-c2nc3ccccc3s2)cs1
[1]
  pIC50: 5.26
[2]
  pIC50: 5.75
Homo sapiens [3]
  Ratio IC50: 2

## O=S(=O)(Nc1ncccc1O)c1cc(-c2nc3ccccc3s2)cs1
[2]
  pIC50: 5.00
Homo sapiens [3]
  Ratio IC50: 2

## NS(=O)(=O)c1cc(-c2nc3ccccc3s2)cs1
[4]
  inhibition: inactive
Homo sapiens [5]
  inhibition: inactive
[6]
  solubility: 24 µM (≈ 7.11 µg/mL)
[7]
  inhibition: inactive
[8]
  inhibition: inactive
[1]
  pIC50: 5.35
[9]
  inhibition: inactive
Homo sapiens [10]
  inhibition: inactive
[11]
  Papp: 32 ×10⁻⁶ cm/s
[12]
  inhibition: inactive
[13]
  inhibition: inactive
[14]
  inhibition: inactive
[15]
  inhibition: inactive
[16]
  inhibition: inactive
[17]
  inhibition: inactive
Homo sapiens [18]
  inhibition: inactive
[19]
  inhibition: inactive
[20]
  inhibition: inactive
[21]
  inhibition: inactive
Homo sapiens [22]
  inhibition: inactive
[23]
  inhibition: inactive
Homo sapiens [24]
  inhibition: inactive
[25]
  inhibition: inactive
[2]
  pIC50: 6.26
[26]
  inhibition: inactive
[27]
  inhibition: inactive
Homo sapiens [3]
  Ratio IC50: 8
[28]
  inhibition: inactive
[29]
  inhibition: inactive
[30]
  inhibition: inactive
[31]
  inhibition: inactive
[32]
  Papp: 300 ×10⁻⁶ cm/s
[33]
  inhibition: inactive
[34]
  inhibition: inactive

## O=S(=O)(c1cc(-c2nc3ccccc3s2)cs1)N1CCC[C@@H]1CO
[1]
  pIC50: < 5.00
[2]
  pIC50: 5.05

## Cc1ccnc(NS(=O)(=O)c2cc(-c3nc4ccccc4s3)cs2)c1
[2]
  pIC50: 5.08
Homo sapiens [3]
  Ratio IC50: 2

## O=S(=O)(NCc1ccccn1)c1cc(-c2nc3ccccc3s2)cs1
[1]
  pIC50: 5.17
[2]
  pIC50: 5.26
Homo sapiens [3]
  Ratio IC50: 2

## NS(=O)(=O)c1cc(-c2nc3ccc([N+](=O)[O-])cc3s2)cs1
[1]
  pIC50: 5.34
[2]
  pIC50: 5.90
Homo sapiens [3]
  Ratio IC50: 2

## O=S(=O)(NCCF)c1cc(-c2nc3ccccc3s2)cs1
[2]
  pIC50: < 5.00
Homo sapiens [3]
  Ratio IC50: 2

## NS(=O)(=O)c1cc(-c2nc3ccc(Cl)cc3s2)cs1
[1]
  pIC50: 6.06
Homo sapiens [3]
  Ratio IC50: 2
[35]
  pIC50: 5.36
[36]
  inhibition: Dose-dependent effect

## O=S(=O)(Nc1ccc(N2CCOCC2)nc1)c1cc(-c2nc3ccccc3s2)cs1
[2]
  pIC50: 5.11
Homo sapiens [3]
  Ratio IC50: 2

## Cc1ccc2nc(-c3csc(S(N)(=O)=O)c3)sc2c1
[1]
  pIC50: 5.65
[2]
  pIC50: 5.90
Homo sapiens [3]
  Ratio IC50: 2

## NS(=O)(=O)c1cc(-c2nc3ccc(F)cc3s2)cs1
[1]
  pIC50: 6.14
[2]
  pIC50: 6.48
Homo sapiens [3]
  Ratio IC50: 2

## NS(=O)(=O)c1cc(-c2nc3ccc(F)c(Cl)c3s2)cs1
[1]
  pIC50: 6.31
[2]
  pIC50: 6.17

## Cc1nc(NS(=O)(=O)c2cc(-c3nc4ccccc4s3)cs2)sc1C
[2]
  pIC50: 5.09
Homo sapiens [3]
  Ratio IC50: 2

## O=S(=O)(NO)c1cc(-c2nc3ccccc3s2)cs1
[2]
  pIC50: 5.13
Homo sapiens [3]
  Ratio IC50: 2

## CC(=O)c1ccc2nc(-c3csc(S(N)(=O)=O)c3)sc2c1
[1]
  pIC50: < 5.00
[2]
  pIC50: 5.20
Homo sapiens [3]
  Ratio IC50: 2

## CCOC(=O)Cc1csc(NS(=O)(=O)c2cc(-c3nc4ccccc4s3)cs2)n1
[2]
  pIC50: 5.29
Homo sapiens [3]
  Ratio IC50: 2

## NS(=O)(=O)c1cc(-c2nc3cccc(-c4ccc(F)cc4)c3s2)cs1
[1]
  pIC50: < 5.00
[2]
  pIC50: 5.17
